The values below come from PubChem BioAssay.

Assay [1] is described as follows: inhibitors of TNFa-induced NFkB p65 translocation, primary screen, imaging, HUVEC, MLSMR starter and 10KST1 sets (AID 438;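 active = inhibition above 20% together with a positive visual image hit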;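 also: compound added about 3h40 before a 20 min TNFalpha stimulation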;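 as to inhibition: signal is the nuclear over cytoplasmic p65 intensity ratio per well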). The settings on record: HUVEC TNFa-induced p65 nuclear translocation; cell count: measured here: nuclei count (cytotoxicity indicator), at 2.08 µM; inhibition: at 2 µM, stronger effect = higher value, 0% TNFa-plus-vehicle, 100% no-TNFa wells.
Assay [2] is described as follows: endothelial E-selectin expression blockers – imaging, HUVEC, immunofluorescence, MLSMR starter and 10KST1 sets, primary screen (AID 487;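 active = visually confirmed hit in the image check and inhibition above 20%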;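 as to inhibition: signal is fraction of cell area covered by stained E-selectin grains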;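 as to nuclei count: 100% = median nuclei count of all wells on the same plate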). The note with it: HUVEC TNFalpha-induced E-selectin immunofluorescence imaging, at 2 µM; inhibition: stronger effect = higher value; nuclei count: measured here: cell number, toxicity.
A short description of assay [3]: Primary imaging screen for DUSP6 inhibitors that restore phospho-Erk in transfected HeLa cells, chemical complementation (AID 609;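 active = compounds giving at least 50% inhibition in the cell-based MKP-3 phosphatase rescue imaging test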;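 as to inhibition: phospho-Erk level distribution per well compared with pooled transfected vehicle control wells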). The note with it: HeLa MKP-3 transfected, phospho-Erk imaging KS statistic, at 10 µM, cells stimulated with TPA for 15 min.
Assay [4] concerns the target Dual specificity protein phosphatase 6 (Homo sapiens) (UniProt Q16828). The description is as above. The settings on record: HeLa MKP-3 transfected, phospho-Erk imaging KS statistic; at 10 µM; stronger effect = higher value; cells stimulated with TPA for 15 min.
For assay [5], the target named is Voltage-gated potassium channel subunit beta-2 (Rattus norvegicus) (UniProt P62483). Put plainly: inhibitors of rat Kvbeta2 reductase activity – biochemical, NADPH fluorescence, primary screen (AID 622;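 active = fluorescence slope higher than the sample average by over 3 SD, cut at about -0.22 in these data, passing the limit was not always enough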;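 also: slope of raw intensity against log time taken from 70 to 1610 s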). The note with it: recombinant KvBeta, 4-cyanobenzaldehyde reduction, at 10 µM, stronger effect = higher value.
Sequence of Voltage-gated potassium channel subunit beta-2 (Rattus norvegicus) (P62483 whole entry, looked up): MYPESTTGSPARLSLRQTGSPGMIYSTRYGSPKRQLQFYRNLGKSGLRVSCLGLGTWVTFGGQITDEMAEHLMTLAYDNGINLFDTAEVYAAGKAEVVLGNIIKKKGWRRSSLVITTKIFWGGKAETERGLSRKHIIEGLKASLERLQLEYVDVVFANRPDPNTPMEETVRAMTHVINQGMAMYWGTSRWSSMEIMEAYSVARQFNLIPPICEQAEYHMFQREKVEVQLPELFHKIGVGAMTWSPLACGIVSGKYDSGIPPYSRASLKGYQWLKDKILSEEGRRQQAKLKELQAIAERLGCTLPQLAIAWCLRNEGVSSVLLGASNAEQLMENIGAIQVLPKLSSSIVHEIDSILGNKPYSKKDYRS
Assay [6] has the same target. Put plainly: enhancers of rat Kvbeta2 NADPH turnover – biochemical, NADPH fluorescence, primary screen (AID 623;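 active = NADPH fluorescence slope more negative than the mean of all samples by about 3 SD, 99.7% confidence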;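 also: fluorescence intensity change per second fitted from 20 to 320 s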). The note with it: Recombinant KvBeta, NADPH fluorescence decrease slope, 10 min; at 10 µM; stronger effect = lower value.
Assay [7] addresses Muscarinic acetylcholine receptor M4 (Homo sapiens) (UniProt P08173). Briefly: M4-linked GIRK flux change, two-sided – cell-based, HEK293 M4/GIRK, thallium flux, BTC-AM, M4 allosteric agonist project, primary screen (AID 625;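 active = fluorescence slope after compound addition differing from the mean of all tested samples at 99.7% confidence, mostly higher but some lower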;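 also: thallium influx through GIRK channels coupled to M4 in HEK293 cells with BTC-AM dye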). The note with it: at 10 µM, actives lie on both sides. Put shortly: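 Material – HEK293 cells with M4 receptor and GIRK channels · Buffer or medium – pH 7.3 thallium assay buffer · Doses – one dose, 10 µM final · Timing – cells overnight at 37 °C, BTC-AM loading 1 h, reads 2 min total · Measured by – kinetic fluorescence with BTC-AM dye · Controls – carbachol and DMSO controls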

A short description of assay [8]: inhibitors of larval lipid processing in zebrafish, primary screen, whole organism, PED6 fluorescence, gall bladder and intestine (AID 686).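 Also: larvae 5 to 7 days old with five fish per well; signal comes from phospholipase A2 cleavage of quenched PED6 carried via bile; overnight exposure to compound and PED6 before scoring.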 The settings on record: Zebrafish larvae PED6 lipid processing, fluorescence scoring; screened at 20 µM (by protocol). Put shortly:
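system = live zebrafish larvae aged 5-7 days, whole organism | probe or stimulus = ingested quenched lipid PED6 at 100 nM | doses = 20 µM single dose | timing = overnight exposure | detection = fluorescence microscopy with visual scoring of gall bladder and intestine | read-out = visual per-well fluorescence inhibition score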

The nature of assay [9]: loss of swimming-algae plug formation – whole organism, Chlamydomonas reinhardtii, WT vs cilia-less mutant, absorbance, 96-well, primary screen (AID 463189;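 active = inhibition at or above 50% relative to wild type and mutant plate controls; inactive = inhibition below 50%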;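 also: 0% = wild type cc124 cells in DMSO and 100% = ciliumless bld1 mutant cells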). The settings on record: Chlamydomonas reinhardtii gravitaxis, OD600 absorbance, 2 days; at 10 µM; stronger effect = higher value.
Where [10] appears, read: measured here: cell density z-score.
The mark [11] stands for this setting: measured here: nuclear c-Myc green intensity z-score.
[12] abbreviates: measured here: nuclear pErk red intensity z-score, stronger effect = higher value.

SMILES strings stand for the structures. Calls of active or inactive are those of the source.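 The calls were made as follows, unless noted: active = a full or partial loss of lipid-probe fluorescence in the fish gall bladder, intestine or both, judged by eye; inactive = no fluorescence loss, or compound toxic to the fish.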

Sequence of Dual specificity protein phosphatase 6 (Homo sapiens) (Q16828 whole entry, looked up): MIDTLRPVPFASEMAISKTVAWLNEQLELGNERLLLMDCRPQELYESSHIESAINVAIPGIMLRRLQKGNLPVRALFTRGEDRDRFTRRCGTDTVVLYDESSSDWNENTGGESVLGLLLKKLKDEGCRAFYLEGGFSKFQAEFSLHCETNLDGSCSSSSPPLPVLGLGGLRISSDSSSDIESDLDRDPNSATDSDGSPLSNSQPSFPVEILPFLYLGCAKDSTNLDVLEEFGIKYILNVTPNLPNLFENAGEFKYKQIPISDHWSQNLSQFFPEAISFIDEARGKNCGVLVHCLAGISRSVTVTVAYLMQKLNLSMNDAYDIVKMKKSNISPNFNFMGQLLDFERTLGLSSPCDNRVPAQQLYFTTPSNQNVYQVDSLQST
Sequence of Muscarinic acetylcholine receptor M4 (Homo sapiens) (P08173 whole entry, looked up): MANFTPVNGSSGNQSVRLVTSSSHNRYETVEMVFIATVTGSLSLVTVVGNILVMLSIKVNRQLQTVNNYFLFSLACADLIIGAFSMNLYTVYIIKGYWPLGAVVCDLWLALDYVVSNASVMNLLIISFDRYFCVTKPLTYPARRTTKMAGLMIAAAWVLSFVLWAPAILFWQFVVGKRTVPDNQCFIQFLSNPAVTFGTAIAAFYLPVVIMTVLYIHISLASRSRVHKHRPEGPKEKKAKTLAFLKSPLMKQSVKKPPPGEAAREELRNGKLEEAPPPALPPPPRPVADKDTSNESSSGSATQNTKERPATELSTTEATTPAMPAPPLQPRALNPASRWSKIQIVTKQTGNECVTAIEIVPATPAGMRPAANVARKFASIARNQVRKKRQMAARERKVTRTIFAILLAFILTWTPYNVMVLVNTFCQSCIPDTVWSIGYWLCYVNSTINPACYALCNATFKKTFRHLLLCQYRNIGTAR

For orientation: inhibition means the change of the read-out against control, counted positive when it falls. As for `Cc1ccc(C2/C(=C(\O)c3ccc4c(c3)OCCO4)C(=O)C(=O)N2CCCN(C)C)o1` (centres undefined), the cell count in [1] worked out at 360. In addition, the inhibition in [1] is -5.9% (inactive); in [2], 24.2% (inactive); in assay [4], 14% (inactive); in assay [9], -17.7% (inactive). This molecule also showed a nuclei count in [2] of 113%. The z-score is -1.73 in assay [3] (setting [10]), 0.575 in assay [3] (setting [11]) and -0.16 in assay [3] (setting [12]). For the same molecule, the fluorescence slope in assay [5] is -0.474 (inactive); in [7] it was 0.00787 (inactive). Besides, the NADPH fluorescence slope in [6] is -8.1e-06 (inactive). Also, the molecule was called inactive in assay [8].
For `O=c1[nH]c2sc3c(c2c(=O)n1Cc1ccccc1)CCC3`, the cell count in [1] was 602. The inhibition in [1] was -2.5% (inactive); in [2] it was -99.8% (inactive); in [4], 9.07% (inactive); in [9], -9.09% (inactive). This molecule also had a nuclei count in [2] of 146%. Also, the z-score was 0.896 in [3] (setting [10]), 0.335 in assay [3] (setting [11]) and -0.051 in assay [3] (setting [12]). Besides, the fluorescence slope in [5] was -0.453 (inactive); in [7], 0.00552 (inactive). Further, in assay [6], the NADPH fluorescence slope was -0.000103 (inactive). The outcome in [8] was inactive.
Consider `N#CC1=C(N)OC2=C(C(=O)CCC2)[C@]12C(=O)N(CC(N)=O)c1ccccc12`, for which the cell count in assay [1] worked out at 485. Besides, the inhibition in [1] was -9.7% (inactive); in assay [2] it was -41.1% (inactive); in assay [4], -7.28% (inactive); in assay [9], -0.197% (inactive). This molecule showed a nuclei count in [2] of 130%. Moreover, the z-score in [3] (setting [10]) is -0.751; in [3] (setting [11]), 0.747; in assay [3] (setting [12]), -0.43. In addition, the figures for the fluorescence slope in [5] and in assay [7] were -0.431 (inactive) and 0.00487 (inactive), respectively. Further, in assay [6], the NADPH fluorescence slope is -3e-05 (inactive). The call in [8] was inactive.
With `CC1(C(=O)CSc2nc3ccccc3[nH]2)CCC(=O)O1` (centres undefined), the cell count in [1] worked out at 631. Besides, the inhibition in [1] is -2% (inactive); in assay [2] it was -8.2% (inactive); in [4], -13.3% (inactive); in assay [9] it was 0.18% (inactive). Besides, in assay [2], the nuclei count came out at 115%. Besides, the z-score is -2.03 in assay [3] (setting [10]), -0.005 in assay [3] (setting [11]) and -0.394 in [3] (setting [12]). Moreover, the fluorescence slope is -0.508 (inactive) in assay [5] and 0.0059 (inactive) in [7]. The NADPH fluorescence slope in [6] is -1.8e-05 (inactive). Besides, the outcome in assay [8] was inactive.
Regarding `C=CCNc1nc(C)nc(OC)n1`, in [1], the cell count came to 634. Further, the inhibition in [1] was -0.1% (inactive); in assay [2], 69.9% (active); in [4], 14.7% (inactive); in assay [9] it was -10.1% (inactive). In assay [2], this molecule registered a nuclei count of 85.8%. The z-score in assay [3] (setting [10]) was -3.44; in [3] (setting [11]), 2.82; in assay [3] (setting [12]) it was 1.07. Besides, the fluorescence slope is -0.481 (inactive) in [5] and 0.00536 (inactive) in assay [7]. Also, the NADPH fluorescence slope in [6] is -4.7e-05 (inactive). Moreover, in assay [8], the molecule was called inactive.
Regarding `CCCCc1nc2sc3c(c2c(=O)[nH]1)CCC3`, in assay [1], the cell count is 691. Moreover, the inhibition is 3.3% (inactive) in assay [1], 8% (inactive) in assay [2], -9.53% (inactive) in assay [4] and 34.8% (inactive) in assay [9]. Besides, the nuclei count in [2] came to 129%. Further, the z-score was -0.915 in assay [3] (setting [10]), 0.812 in [3] (setting [11]) and -0.126 in assay [3] (setting [12]). The results for the fluorescence slope in assay [5] and in [7] were -0.421 (inactive) and 0.00621 (inactive), respectively. Also, in assay [6], the NADPH fluorescence slope was -4e-05 (inactive). Also, the result in [8] was inactive.
Take `CSc1nncc(=O)[nH]1`: the cell count in assay [1] is 642. The inhibition was 1.5% (inactive) in assay [1], -96.8% (inactive) in assay [2], 6.51% (inactive) in [4] and -3.84% (inactive) in [9]. The molecule also had a nuclei count in assay [2] of 160%. For the same molecule, the z-score in assay [3] (setting [10]) was 0.525; in [3] (setting [11]), -0.545; in assay [3] (setting [12]), -0.327. The values for the fluorescence slope in assay [5] and in assay [7] were -0.452 (inactive) and 0.00648 (inactive), respectively. Also, the NADPH fluorescence slope in [6] is -4.4e-05 (inactive). Also, the result in assay [8] was inactive.
Take `Nc1ccc2c3c(cccc13)CC2`: the cell count in assay [1] came out at 400. For the same molecule, the inhibition is -4.5% (inactive) in assay [1], -74% (inactive) in assay [2], 9.37% (inactive) in [4] and -6.34% (inactive) in [9]. The nuclei count in [2] came to 108%. For the same molecule, the results for the z-score in assay [3] (setting [10]), in assay [3] (setting [11]) and in assay [3] (setting [12]) were 0.938, 0.125 and -0.141, respectively. For the same molecule, the fluorescence slope in assay [5] is -0.281 (inactive); in assay [7], 0.00407 (inactive). Besides, the NADPH fluorescence slope in [6] was -2.2e-05 (inactive). Also, the call in assay [8] was inactive.
Consider `COn1c(SC2CCCCC2)nc2ccccc2c1=O`, for which, in [1], the cell count was 587. In addition, the inhibition in [1] is -3.1% (inactive); in assay [2], -35.7% (inactive); in [4], -7.28% (inactive); in assay [9], 0.873% (inactive). This molecule also returned a nuclei count in assay [2] of 160%. Also, the figures for the z-score in assay [3] (setting [10]), in assay [3] (setting [11]) and in assay [3] (setting [12]) were 0.823, 0.448 and -1.08, respectively. The fluorescence slope was -0.48 (inactive) in [5] and 0.00976 (inactive) in assay [7]. Moreover, the NADPH fluorescence slope in [6] was -7.1e-05 (inactive). Moreover, the molecule was called inactive in [8].
Consider `CCOC(=O)c1[nH]c2cc3c(cc2c1NC(=O)CN1CC(C)CC(C)C1)OCO3` (centres undefined), for which the cell count in assay [1] worked out at 527. The inhibition was 1.2% (inactive) in assay [1], 5.3% (inactive) in assay [2], 9.91% (inactive) in assay [4] and -3.44% (inactive) in assay [9]. The same molecule gave a nuclei count in [2] of 167%. The z-score in [3] (setting [10]) is 0.5; in assay [3] (setting [11]), -1.18; in assay [3] (setting [12]) it was -0.714. The fluorescence slope in assay [5] was -0.329 (inactive); in assay [7], 0.00584 (inactive). Moreover, in assay [6], the NADPH fluorescence slope is -8.9e-06 (inactive). Further, the molecule was called inactive in assay [8].
Consider `CCO/C(C)=N/n1c2nc3ccccc3nc2c2c(=O)n(Cc3ccccc3Cl)c(C)nc21`, for which the cell count in [1] is 649. Further, the inhibition is -3.5% (inactive) in [1], -201% (inactive) in assay [2], 9.37% (inactive) in assay [4] and 12.7% (inactive) in [9]. For the same molecule, the nuclei count in [2] was 159%. In addition, the z-score in [3] (setting [10]) is -0.0584; in assay [3] (setting [11]) it was -0.543; in assay [3] (setting [12]), -0.0329. Also, the results for the fluorescence slope in assay [5] and in assay [7] were -0.455 (inactive) and 0.00359 (inactive), respectively. In addition, the NADPH fluorescence slope in assay [6] is -3.5e-05 (inactive). In assay [8], the molecule was called inactive.
For `CCCC1CC(=O)OC1(C)C(=O)CSc1n[nH]c(-c2ccccc2)n1` (centres undefined), in assay [1], the cell count worked out at 686. The inhibition was -3.7% (inactive) in [1], -35.6% (inactive) in assay [2], -9.66% (inactive) in assay [4] and -3.69% (inactive) in [9]. Also, the nuclei count in [2] was found to be 142%. Moreover, the z-score in assay [3] (setting [10]) is 0.882; in [3] (setting [11]), 0.0839; in assay [3] (setting [12]) it was -0.223. For the same molecule, the fluorescence slope in assay [5] was -0.472 (inactive); in assay [7] it was 0.00594 (inactive). Also, the NADPH fluorescence slope in assay [6] is -1.5e-05 (inactive). For the same molecule, in assay [8], the outcome was “active; no signal in intestine only”.
On to `CCc1nc(NC2CCCCC2)c(C#N)c2c1COC(C)(C)C2`, for which the cell count in [1] was 573. Moreover, the inhibition in assay [1] is -9.3% (inactive); in [2], -95.5% (inactive); in assay [4] it was 29.5% (inactive); in [9], -1.73% (inactive). This molecule also displayed a nuclei count in assay [2] of 153%. In addition, the z-score in assay [3] (setting [10]) was 0.843; in assay [3] (setting [11]) it was -0.37; in [3] (setting [12]), -0.579. For the same molecule, the fluorescence slope in [5] was -0.475 (inactive); in assay [7], 0.00603 (inactive). In addition, in [6], the NADPH fluorescence slope was -2.5e-05 (inactive). In addition, the outcome in assay [8] is “inactive; toxic”.
